ChEMBL document CHEMBL4304739, “Discovery of 3-(Indol-5-yl)-indazole Derivatives as Novel Myeloid Differentiation Protein 2/Toll-like Receptor 4 Antagonists for Treatment of Acute Lung Injury” (J Med Chem, 2019)
Calls of active or inactive are those of the source.

What was measured:
Peritoneal macrophage = experiment: Cytotoxicity against ICR mouse peritoneal macrophages assessed as reduction in cell viability at 10 uM measured after 24 hrs by MTT assay; type: cell-based
Method in brief: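 Peritoneal macrophages from ICR mice, 2.0×10^4 cells/well in DMEM with 10% FBS. Cells exposed to compound for 24 h, then MTT (5 mg/ml in 0.9% NaCl) added for 4 h at 37 °C in 5% CO2. Absorbance read at 490 nm; final DMSO 0.1%.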

[1] = biological target: Mitogen-activated protein kinase kinase kinase 4 (Homo sapiens) (UniProt Q9Y6R4); experiment: Inhibition of wild-type human partial length MAP3K4 (G1319 to E1608 residues) expressed in bacterial expression system at 1 uM by Kinomescan method
Chain of Mitogen-activated protein kinase kinase kinase 4 (Homo sapiens) (Q9Y6R4 whole entry, the tested form may be a part): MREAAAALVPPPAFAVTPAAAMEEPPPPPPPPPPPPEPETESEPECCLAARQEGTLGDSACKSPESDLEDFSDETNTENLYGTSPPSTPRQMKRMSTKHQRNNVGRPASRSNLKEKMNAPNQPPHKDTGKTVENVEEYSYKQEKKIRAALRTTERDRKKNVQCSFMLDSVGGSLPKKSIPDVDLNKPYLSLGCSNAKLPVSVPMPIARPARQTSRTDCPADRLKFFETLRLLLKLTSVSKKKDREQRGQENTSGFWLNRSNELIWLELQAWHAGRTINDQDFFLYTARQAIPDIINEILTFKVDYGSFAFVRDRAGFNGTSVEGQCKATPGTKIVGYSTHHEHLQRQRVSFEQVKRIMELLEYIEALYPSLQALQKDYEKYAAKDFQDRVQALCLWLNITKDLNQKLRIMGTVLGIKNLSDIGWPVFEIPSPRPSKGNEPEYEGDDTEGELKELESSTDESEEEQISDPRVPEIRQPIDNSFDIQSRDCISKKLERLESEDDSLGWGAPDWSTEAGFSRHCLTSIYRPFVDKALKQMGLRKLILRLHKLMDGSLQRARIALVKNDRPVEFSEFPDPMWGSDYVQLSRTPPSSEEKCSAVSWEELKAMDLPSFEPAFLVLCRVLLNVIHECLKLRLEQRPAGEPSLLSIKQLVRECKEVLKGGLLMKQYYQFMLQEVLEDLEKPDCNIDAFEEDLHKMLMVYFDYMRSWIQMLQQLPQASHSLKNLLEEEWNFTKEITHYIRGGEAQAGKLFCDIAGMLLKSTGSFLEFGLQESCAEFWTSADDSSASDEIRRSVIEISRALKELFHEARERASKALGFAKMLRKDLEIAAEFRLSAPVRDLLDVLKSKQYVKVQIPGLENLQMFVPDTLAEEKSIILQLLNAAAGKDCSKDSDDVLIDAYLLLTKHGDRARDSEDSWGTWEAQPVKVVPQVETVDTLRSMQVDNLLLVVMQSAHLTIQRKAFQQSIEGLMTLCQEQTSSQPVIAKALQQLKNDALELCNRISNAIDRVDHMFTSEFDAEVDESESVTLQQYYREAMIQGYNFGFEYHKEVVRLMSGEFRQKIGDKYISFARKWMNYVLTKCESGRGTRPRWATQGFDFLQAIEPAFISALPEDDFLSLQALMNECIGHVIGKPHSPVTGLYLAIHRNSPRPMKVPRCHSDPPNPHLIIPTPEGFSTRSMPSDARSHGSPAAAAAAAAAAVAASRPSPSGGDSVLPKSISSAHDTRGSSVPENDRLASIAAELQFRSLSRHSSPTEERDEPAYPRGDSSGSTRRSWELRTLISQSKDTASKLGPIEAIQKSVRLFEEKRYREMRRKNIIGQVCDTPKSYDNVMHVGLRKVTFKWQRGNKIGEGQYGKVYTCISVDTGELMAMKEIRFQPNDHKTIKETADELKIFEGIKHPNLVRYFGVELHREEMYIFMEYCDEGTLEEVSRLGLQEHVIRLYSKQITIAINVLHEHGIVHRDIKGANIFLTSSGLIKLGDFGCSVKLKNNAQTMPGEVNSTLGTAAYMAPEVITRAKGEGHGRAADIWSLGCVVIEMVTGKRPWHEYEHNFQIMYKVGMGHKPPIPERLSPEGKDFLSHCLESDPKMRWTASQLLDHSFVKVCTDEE
Method in brief: (§1)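 Binding-competition screen on the KINOMEscan platform, run by the provider, with the test compound at 1 μM. Readout is percent of control: (test signal − positive control signal)/(negative control signal − positive control signal) × 100. The DMSO negative control is set as 100% Ctrl and a control compound as 0% Ctrl. Lower values mean stronger hits.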

[2] = biological target: 3-phosphoinositide-dependent protein kinase 1 (Homo sapiens) (UniProt O15530); experiment: Inhibition of wild-type human full length PDPK1 (M1 to Q556 residues) expressed in bacterial expression system at 1 uM by Kinomescan method
Chain of 3-phosphoinositide-dependent protein kinase 1 (Homo sapiens) (O15530 whole entry, the tested form may be a part): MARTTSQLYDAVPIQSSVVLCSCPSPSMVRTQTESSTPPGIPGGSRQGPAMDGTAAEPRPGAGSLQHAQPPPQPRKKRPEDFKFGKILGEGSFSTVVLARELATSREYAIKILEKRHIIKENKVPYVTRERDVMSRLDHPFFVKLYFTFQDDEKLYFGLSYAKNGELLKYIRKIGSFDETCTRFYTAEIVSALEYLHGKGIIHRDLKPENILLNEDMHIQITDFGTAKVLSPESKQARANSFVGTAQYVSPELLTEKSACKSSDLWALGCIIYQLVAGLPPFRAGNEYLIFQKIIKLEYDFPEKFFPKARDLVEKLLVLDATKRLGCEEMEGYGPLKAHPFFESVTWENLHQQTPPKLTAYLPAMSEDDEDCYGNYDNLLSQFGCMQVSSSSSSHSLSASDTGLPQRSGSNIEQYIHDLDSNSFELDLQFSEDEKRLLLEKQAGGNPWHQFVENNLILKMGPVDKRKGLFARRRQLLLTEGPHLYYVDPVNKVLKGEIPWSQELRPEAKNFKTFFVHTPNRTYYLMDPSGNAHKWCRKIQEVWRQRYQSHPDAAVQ
Method in brief: (§2)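 KINOMEscan competition binding screen at 1 μM compound. Results reported as % of control = (test − positive control)/(DMSO negative control − positive control) × 100, where lower values mean stronger hits.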

[3] = biological target: Angiopoietin-1 receptor (Homo sapiens) (UniProt Q02763); experiment: Inhibition of wild-type human partial length TIE2 (N804 to T1112 residues) expressed in bacterial expression system at 1 uM by Kinomescan method
Method in brief: (§3)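 Single-concentration screen at 1 μM on the KINOMEscan panel (98 kinases), run by the platform provider. Results are given as percent of control: % Ctrl = [(test signal − positive control signal)/(negative control signal − positive control signal)] × 100. DMSO serves as negative control (100% Ctrl) and a control compound as positive control (0% Ctrl). Lower values mean stronger binding hits.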

[4] = biological target: Testis-specific serine/threonine-protein kinase 1 (Homo sapiens) (UniProt Q9BXA7); experiment: Inhibition of wild-type human full length TSSK1B (M1 to Q367 residues) expressed in bacterial expression system at 1 uM by Kinomescan method; method in brief: as §2
Chain of Testis-specific serine/threonine-protein kinase 1 (Homo sapiens) (Q9BXA7 whole entry, the tested form may be a part): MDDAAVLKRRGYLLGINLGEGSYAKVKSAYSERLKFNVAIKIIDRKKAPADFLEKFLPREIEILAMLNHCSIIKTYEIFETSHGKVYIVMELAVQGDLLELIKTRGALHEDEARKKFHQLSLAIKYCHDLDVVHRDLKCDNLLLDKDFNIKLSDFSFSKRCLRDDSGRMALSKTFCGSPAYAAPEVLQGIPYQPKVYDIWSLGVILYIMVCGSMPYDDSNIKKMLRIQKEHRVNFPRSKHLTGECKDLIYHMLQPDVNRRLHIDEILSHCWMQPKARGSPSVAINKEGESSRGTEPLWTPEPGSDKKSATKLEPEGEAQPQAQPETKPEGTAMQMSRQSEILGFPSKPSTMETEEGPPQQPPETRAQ

Mus musculus [5] = experiment: Antiinflammatory activity in LPS-induced C57BL/6 mouse model of acute lung injury assessed as reduction in TNFalpha level at 5 to 10 mg/kg, iv pretreated for 15 mins followed by LPS stimulation and measured after 6 hrs by ELISA; type: functional, organism-based
Method in brief: (§4)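 Male C57BL/6 mice (18−22 g; n=8 per group). Compound in 0.1% CMC-Na given by tail vein injection 15 min before intraperitoneal LPS (20 mg/kg); controls received saline. Mice were sacrificed 6 h after LPS, and serum and lung tissue were collected.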

[6] = biological target: Inhibitor of nuclear factor kappa-B kinase subunit beta (Homo sapiens) (UniProt O14920); experiment: Inhibition of wild-type human full length IKK-beta (M1 to S756 residues) expressed in mammalian expression system at 1 uM by Kinomescan method; method in brief: as §2
[7] = biological target: Serine/threonine-protein kinase PAK 2 (Homo sapiens) (UniProt Q13177); experiment: Inhibition of wild-type human partial length PAK2 (P151 to R525 residues) expressed in bacterial expression system at 1 uM by Kinomescan method; method in brief: as §1
Chain of Serine/threonine-protein kinase PAK 2 (Homo sapiens) (Q13177 whole entry, the tested form may be a part): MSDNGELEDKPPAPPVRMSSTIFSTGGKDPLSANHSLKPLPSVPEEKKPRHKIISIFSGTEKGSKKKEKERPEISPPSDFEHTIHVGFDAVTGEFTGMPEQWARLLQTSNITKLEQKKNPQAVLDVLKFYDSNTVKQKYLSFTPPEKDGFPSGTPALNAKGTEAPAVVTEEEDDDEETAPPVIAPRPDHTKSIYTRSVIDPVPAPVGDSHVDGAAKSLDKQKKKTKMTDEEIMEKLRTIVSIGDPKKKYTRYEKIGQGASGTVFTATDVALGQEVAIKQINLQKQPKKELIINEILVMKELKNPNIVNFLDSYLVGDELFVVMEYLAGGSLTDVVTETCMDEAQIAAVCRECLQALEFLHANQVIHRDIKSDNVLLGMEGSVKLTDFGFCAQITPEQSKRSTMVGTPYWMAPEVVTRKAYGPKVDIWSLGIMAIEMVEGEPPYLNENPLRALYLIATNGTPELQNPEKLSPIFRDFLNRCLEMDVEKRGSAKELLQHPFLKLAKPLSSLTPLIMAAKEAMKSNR

[8] = biological target: Non-receptor tyrosine-protein kinase TYK2 (Homo sapiens) (UniProt P29597); experiment: Inhibition of wild-type human partial length TYK2 JH1 catalytic domain (V877 to C1187 residues) expressed in mammalian expression system at 1 uM by Kinomescan method; method in brief: as §3
[9] = biological target: Serine/threonine-protein kinase DCLK1 (Homo sapiens) (UniProt O15075); experiment: Inhibition of wild-type human partial length DCAMKL1 (L270 to A662 residues) expressed in mammalian expression system at 1 uM by Kinomescan method; method in brief: as §1
[10] = biological target: Ephrin type-A receptor 2 (Homo sapiens) (UniProt P29317); experiment: Inhibition of wild-type human partial length EPHA2 (T593 to V891 residues) expressed in bacterial expression system at 1 uM by Kinomescan method; method in brief: as §1
Chain of Ephrin type-A receptor 2 (Homo sapiens) (P29317 whole entry, the tested form may be a part): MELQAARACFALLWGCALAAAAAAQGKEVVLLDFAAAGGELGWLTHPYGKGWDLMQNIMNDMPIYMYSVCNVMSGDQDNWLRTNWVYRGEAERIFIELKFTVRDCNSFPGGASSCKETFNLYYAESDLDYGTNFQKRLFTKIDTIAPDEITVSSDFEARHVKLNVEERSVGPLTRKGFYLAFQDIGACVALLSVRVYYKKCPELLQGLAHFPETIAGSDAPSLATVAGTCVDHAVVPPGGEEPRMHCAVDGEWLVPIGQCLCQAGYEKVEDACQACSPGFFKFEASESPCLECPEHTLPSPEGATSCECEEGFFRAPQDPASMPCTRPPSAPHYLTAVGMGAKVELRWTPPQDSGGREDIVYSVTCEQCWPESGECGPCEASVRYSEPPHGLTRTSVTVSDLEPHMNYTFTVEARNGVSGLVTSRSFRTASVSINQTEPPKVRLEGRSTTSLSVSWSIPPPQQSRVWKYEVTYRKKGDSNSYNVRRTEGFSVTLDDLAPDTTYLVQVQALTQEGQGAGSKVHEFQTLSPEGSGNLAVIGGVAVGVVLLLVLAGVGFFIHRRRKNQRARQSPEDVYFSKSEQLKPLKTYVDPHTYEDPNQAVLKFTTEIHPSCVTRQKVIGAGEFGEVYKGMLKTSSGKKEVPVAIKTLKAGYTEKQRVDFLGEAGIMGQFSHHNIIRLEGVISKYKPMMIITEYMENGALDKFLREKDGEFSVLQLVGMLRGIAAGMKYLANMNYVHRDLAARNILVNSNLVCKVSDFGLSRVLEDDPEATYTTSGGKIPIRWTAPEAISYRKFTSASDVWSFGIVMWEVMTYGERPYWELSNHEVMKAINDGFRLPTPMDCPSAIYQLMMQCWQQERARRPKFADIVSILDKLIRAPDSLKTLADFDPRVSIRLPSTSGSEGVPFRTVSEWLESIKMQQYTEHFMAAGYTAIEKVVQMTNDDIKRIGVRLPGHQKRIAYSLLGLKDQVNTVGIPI

Mus musculus [11] = experiment: Antiinflammatory activity in LPS-induced C57BL/6 mouse model of acute lung injury assessed as reduction in lung injury score at 5 to 10 mg/kg, iv pretreated for 15 mins followed by LPS stimulation and measured after 6 hrs; type: functional, organism-based; method in brief: as §4
[12] = biological target: Glycogen synthase kinase-3 beta (Homo sapiens) (UniProt P49841); experiment: Inhibition of wild-type human full length GSK3B (M1 to T433 residues) expressed in mammalian expression system at 1 uM by Kinomescan method; method in brief: as §2
Mus musculus [13] = experiment: Antiinflammatory activity in LPS-induced C57BL/6 mouse model of acute lung injury assessed as reduction in IL12 mRNA level at 10 mg/kg, iv pretreated for 15 mins followed by LPS stimulation and measured after 6 hrs by SYBR green staining-based qRT-PCR analysis; type: functional, organism-based
Method in brief: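 Total lung RNA extracted, with DNase I removal of residual DNA. Quantitative PCR with mouse gene primers; each gene normalized to β-actin. C57BL/6 mice given compound iv 15 min before intraperitoneal LPS (20 mg/kg) and killed at 6 h.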

[14] = biological target: Ribosomal protein S6 kinase alpha-3 (Homo sapiens) (UniProt P51812); experiment: Inhibition of wild-type human partial length N-terminal RSK2 kinase domain 1 (M1 to D394 residues) expressed in mammalian expression system at 1 uM by Kinomescan method; method in brief: as §1
[15] = biological target: Myeloid differentiation primary response protein MyD88 (Homo sapiens) (UniProt Q99836); experiment: Binding affinity to recombinant MyD88 (unknown origin) by surface plasmon resonance analysis
Chain of Myeloid differentiation primary response protein MyD88 (Homo sapiens) (Q99836 whole entry, the tested form may be a part): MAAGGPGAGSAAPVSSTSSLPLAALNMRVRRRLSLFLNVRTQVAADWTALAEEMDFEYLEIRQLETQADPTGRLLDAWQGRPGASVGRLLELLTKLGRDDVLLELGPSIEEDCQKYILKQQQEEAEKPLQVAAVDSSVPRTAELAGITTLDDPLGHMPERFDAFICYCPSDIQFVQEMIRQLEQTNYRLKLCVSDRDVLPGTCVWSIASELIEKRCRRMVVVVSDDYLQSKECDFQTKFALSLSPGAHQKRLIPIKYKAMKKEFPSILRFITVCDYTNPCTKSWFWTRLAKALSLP

[16] = biological target: SRSF protein kinase 3 (Homo sapiens) (UniProt Q9UPE1); experiment: Inhibition of wild-type human partial length SRPK3 (P41 to P567 residues) expressed in bacterial expression system at 1 uM by Kinomescan method; method in brief: as §3
Chain of SRSF protein kinase 3 (Homo sapiens) (Q9UPE1 whole entry, the tested form may be a part): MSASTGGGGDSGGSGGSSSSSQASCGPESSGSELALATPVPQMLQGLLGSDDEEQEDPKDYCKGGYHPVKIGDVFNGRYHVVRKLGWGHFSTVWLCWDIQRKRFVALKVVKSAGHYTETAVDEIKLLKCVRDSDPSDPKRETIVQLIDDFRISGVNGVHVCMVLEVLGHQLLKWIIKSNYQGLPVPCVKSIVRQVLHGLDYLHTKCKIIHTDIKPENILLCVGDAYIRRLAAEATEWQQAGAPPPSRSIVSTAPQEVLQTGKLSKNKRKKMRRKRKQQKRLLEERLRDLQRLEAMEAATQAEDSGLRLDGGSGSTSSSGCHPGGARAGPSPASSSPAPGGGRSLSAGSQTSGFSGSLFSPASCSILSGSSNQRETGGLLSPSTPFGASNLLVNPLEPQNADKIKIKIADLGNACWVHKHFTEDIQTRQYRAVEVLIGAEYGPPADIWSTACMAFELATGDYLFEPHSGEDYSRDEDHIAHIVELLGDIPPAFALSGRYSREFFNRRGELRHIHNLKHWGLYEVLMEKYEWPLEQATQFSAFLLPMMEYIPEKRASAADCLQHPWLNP

[17] = biological target: Cyclin-dependent kinase 16 (Homo sapiens) (UniProt Q00536); experiment: Inhibition of wild-type human partial length PCTK1 (G160 to A474 residues) expressed in mammalian expression system at 1 uM by Kinomescan method; method in brief: as §1
[18] = biological target: Serine/threonine-protein kinase B-raf (Homo sapiens) (UniProt P15056); experiment: Inhibition of wild-type human partial length BRAF (S429 to E741 residues) expressed in mammalian expression system at 1 uM by Kinomescan method; method in brief: as §1
[19] = biological target: Mitogen-activated protein kinase 10 (Homo sapiens) (UniProt P53779); experiment: Inhibition of wild-type human partial length JNK3 (V28 to Q422 residues) expressed in mammalian expression system at 1 uM by Kinomescan method; method in brief: as §1
[20] = biological target: Dual specificity mitogen-activated protein kinase kinase 1 (Homo sapiens) (UniProt Q02750); experiment: Inhibition of wild-type human full length MEK1 (M1 to V393 residues) expressed in mammalian expression system at 1 uM by Kinomescan method; method in brief: as §2
[21] = biological target: Serine/threonine-protein kinase 32C (Homo sapiens) (UniProt Q86UX6); experiment: Inhibition of wild-type human partial length YANK3 (M68 to G486 residues) expressed in bacterial expression system at 1 uM by Kinomescan method; method in brief: as §3

O=C(Nc1ccc2[nH]nc(-c3ccc4[nH]ccc4c3)c2c1)c1c(Cl)cccc1Cl
inactive: inhibition [1] | inhibition [2] | inhibition [3] | inhibition [4] | inhibition [6] | inhibition [7] | inhibition [8] | inhibition [9] | inhibition [10] | inhibition [12] | inhibition [14] | Activity [15] | inhibition [16] | inhibition [17] | inhibition [18] | inhibition [19] | inhibition [20] | inhibition [21]
active: Activity (Mus musculus [5]) | Activity (Mus musculus [11]) | Activity (Mus musculus [13])
Non-Toxic: Activity (Peritoneal macrophage)
